Experimental data published in ChEMBL document CHEMBL4342521 (J Med Chem, 2020).
Calls of active or inactive are those of the source. The rule behind the calls is not given here.

Tested on: MV4-11
Assay: Inhibition of p53 degradation in human MV4-11 cells harboring wild type p53/FLT3-ITD mutant assessed as cleavage of pro caspase-3 at 100 nM after 24 hrs in presence of MDM2 inhibitor RG7388 by Western blot analysis
Assay type: functional, cell-based
Outline: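 Cells (1,500,000 per well) grown 12 h, then drug-treated as specified. Lysed in RIPA buffer, sonicated, centrifuged, protein normalized by BCA. Run on 4–12% Bis-Tris gels in MES, transferred, probed overnight at 4 °C with primary antibodies at 1/1000. Actin served as reference for LC3-II quantitation.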

For `CCCNNC(=O)/C=C/c1ccc(CNCCc2c(C)[nH]c3ccccc23)cc1.O=C(O)C(F)(F)F`, the inhibition was “Active”.
